A selection: hits, their analogues and other compounds. The true share with any hit is near 1.6%.
14-3-3 Bad PPI = disrupts binding of bovine 14-3-3 zeta to phospho-Bad peptide. P63103. 220,000 tested, 0.71% active. AID 781. TR-FRET 14-3-3zeta/Dy647-pBad peptide displacement, 1 h. inhibition, % at 21.7 µM;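 active means inhibition above about 70%, limit read from the data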;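 further: 0% = full 14-3-3 plus peptide FRET controls and 100% = background without 14-3-3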
RBBP9 inh = inhibitors of human serine hydrolase RBBP9; recombinant RBBP9, FP-Rh probe fluorescence polarization; inhibition, % at 7.94 µM; 220,000 tested, 0.2% active; AID 1515;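 active means inhibition above the campaign mean of all tested compounds plus 3 SD, cut at about 14% in these data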;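 further: plate controls were DMSO wells with RBBP9 for no effect and wells lacking RBBP9 protein for full effect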
Target sequence (O75884 whole entry, looked up): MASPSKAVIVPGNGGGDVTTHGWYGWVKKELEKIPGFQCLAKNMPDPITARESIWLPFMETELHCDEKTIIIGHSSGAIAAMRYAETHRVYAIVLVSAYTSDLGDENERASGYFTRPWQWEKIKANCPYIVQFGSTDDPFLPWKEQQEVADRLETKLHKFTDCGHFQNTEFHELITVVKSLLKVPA
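system = RBBP9 protein | input = RBBP9 at 2.5 µM in dispensed solution, before mixing | measured by = fluorescence polarization (mP), excitation 525 nm, emission 598 nm | incubation = enzyme-compound preincubation 30 min, then probe labeling 45 min, 25 °C | buffer or medium = Tris-NaCl-Pluronic buffer, pH 8.0 | compound = single dose 7.94 µM | also added = FP-Rh probe, 375 nM dispensing solution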
eIF4E-4G inh = blocks eIF4E binding to eIF4G. P63073+Q04637. TR-FRET eIF4E-eIF4GI(517-606) binding, 2 h. inhibition, % at 21.7 µM. 220,000 tested, 0.37% active. AID 782;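 active means inhibition above about 30%, limit read from the data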;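 further: 0% = full FRET control wells and 100% = background wells lacking eIF4GI fragment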
PKD1 inh = blocks activity of human protein kinase D1 | Q15139 | PKD1 kinase fluorescence polarization assay | inhibition, % (test concentration not listed) | 200,000 tested, 0.056% active
EBV gp42 block = EBV gp42 inhibition | inhibition, % (tested at 21.74 µM) | Fluorescence polarization binding assay, mP read-out | 220,000 tested, 0.42% active | AID 1085
Target sequence (Q1HVG2 whole entry, looked up): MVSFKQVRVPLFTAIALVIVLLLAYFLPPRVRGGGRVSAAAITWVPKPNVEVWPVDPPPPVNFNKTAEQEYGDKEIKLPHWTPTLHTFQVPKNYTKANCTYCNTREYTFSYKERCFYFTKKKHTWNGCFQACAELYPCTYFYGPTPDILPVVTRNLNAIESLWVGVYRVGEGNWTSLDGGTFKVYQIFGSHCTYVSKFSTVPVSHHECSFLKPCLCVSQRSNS
Active calls of the source: *; . = not tested or not shown; [ ] = dose if it differs, or a comment. Unless noted, no stated cut-off is given here; in the data, active means inhibition above about 50%; inactive means the rest.

SMILES	14-3-3 Bad PPI	RBBP9 inh	eIF4E-4G inh	PKD1 inh	EBV gp42 block
CC(C)CNC(=S)N1CCN(C)CC1	81*	-2	-4	-8	-12
O=C(COc1ccc(/C=N/NC(=O)c2cc3ccccc3o2)cc1Br)Nc1ccccc1	86*[fluorescence artefact?]	-9	-18	-7	-27
CC(=O)Nc1ccc(-c2nc3c(C)cccc3[nH]2)cc1	72*	-2	6	-5	-6
O=C(Cc1ccc(Cl)cc1)OCc1nnc(-c2ccccc2)o1	-13	4	88*	4	-3
COC(=O)c1ccccc1NC(=O)Nc1ncccc1C	1	-5	4	-2	64*
COC(=O)CNC(=O)C12CC3CC(C1)CC(c1ccc(C)cc1)(C3)C2	-12	6	-3	-1	4
O=c1oc2ccccc2cc1-c1csc(Nc2nc3c(F)cccc3s2)n1	27	7	18	-1	-32
COc1ccccc1N(Cc1cc(=O)[nH]c2ccccc12)C(=O)c1ccccc1	1	-6	58*	.	-18
CN(C)S(=O)(=O)c1c(Cl)cccc1Cl	81*	-5	-9	-2	-4
Nc1cccc(-n2nnnc2CN2CCOCC2)c1	-29	-4	0	-2	3
COc1ccc(NC(=O)Nc2ccc(C(=O)N3CCOCC3)cc2)c(OC)c1	-14	0	2	-3	-1
CCCC(c1nnnn1C(C)(C)CC)N1CCN(C2CCCC2)CC1 (stereo unspecified)	73*	-6	-6	-10	-11
CCc1c(C)sc(NC(=O)C2CCCCC2C(=O)O)c1C(N)=O (stereo unspecified)	23	-3	55*	-6	-14
Cc1cc(=O)oc(C)c1C(=O)Nc1ccc2nsnc2c1	.	7	.	8	.
COc1ccc(-c2[nH]ncc2CNC(C)c2cn(C)nc2C)c(F)c1 (stereo unspecified)	-13	-2	-1	-4	-15
Cc1cccc(C)c1N1CCN(c2ccc3nnc(C(F)(F)F)n3n2)CC1	-17	-11	-13	7	7
Cc1cc[n+](-c2nc3ccccc3nc2[N-]S(=O)(=O)c2ccccc2)cc1	6	-6	-1	6	12
Cc1ccc(C(=O)Nc2nc3nc(-c4ccccc4)cc(=O)n3[nH]2)cc1	7	-11	2	-1	-4
COC(=O)c1c(N)n(CCCN2CCOCC2)c2nc3ccccc3nc12	-2	-8	0	-6	-16
NC(=O)c1ccc(N=Nc2c(O)c3ccccc3[nH]c2=O)cc1	3	-6	10	.	65*
C#CCn1c(=NC(=O)c2sc3ccccc3c2Cl)sc2cc(S(N)(=O)=O)ccc21	77*[fluorescence artefact?]	-10	14	14	-11
COc1ccc(CCNc2ncnc3sccc23)cc1OC	-16	-1	2	-4	-7
Cn1c(=O)c(Nc2ccc(O)cc2)c2c3c(cccc31)C(=O)c1ccccc1-2	-13	7	10	17	127*
CCOc1ccc(NC(=O)COc2ccc(C(=O)NCCc3ccccc3)cc2)cc1	72*[fluorescence artefact?]	-4	-1	8	-19
Clc1nssc1=Nc1ccc(Br)cc1	31	-6	51*	1	-37
SMILES	14-3-3 Bad PPI	RBBP9 inh	eIF4E-4G inh	PKD1 inh	EBV gp42 block
Cc1ccc(-n2c(=O)c3c4c(sc3n3c(=S)[nH]nc23)CCC4)cc1	-4	-5	26	.	-7
COc1ccc(OCC(=O)N/N=C2/C=C(C)CC2)cc1	-5	5	1	-2	-2
Nc1nnnn1CC(=O)N/N=C/c1cc([N+](=O)[O-])ccc1Cl	-6	-3	1	0	-3
[O-]/C(=C(\C(=S)Nc1cccc2ccccc12)[n+]1ccccc1)c1cccs1	84*	-6	-5	-3	1
Cc1cccc(-n2c(=O)c3c4c(sc3n3c(=S)[nH]nc23)CCC4)c1	-4	-9	32*	-4	-4
O=c1ccc(Oc2nc(N3CCCCC3)nc(N3CCCCC3)n2)n[nH]1	74*	-7	1	6	-18
CCN(CC)C(=S)SC1CCCCN(C(=O)c2ccccc2)C1=O (stereo unspecified)	0	-6	14	.	-2
CS(=O)(=O)N1Cc2ccccc2CC1C(=O)O (stereo unspecified)	7	9	0	2	-14
Cc1cc(=O)oc(C)c1C(=O)Nc1ccc2ncccc2c1	-6	0	5	-6	72*
O=C(Nc1nc(-c2cccnc2)cs1)c1cccc([N+](=O)[O-])c1	79*	-5	9	-2	18
CN(Cc1cc(=O)[nH]c2ccccc12)C(=O)c1ccccc1	4	1	11	-6	-9
CN(c1ccccc1)S(=O)(=O)c1cccc(Cl)c1Cl	-4	-5	-8	.	3
C=C(C)Cn1c(C)cc(C)c(S(=O)(=O)c2cccc(C)c2)c1=O	-5	-3	-1	-6	3
c1ccc(-n2cccc2CNC2CCCCC2)cc1	70*	-6	-4	6	-12
Cn1c(=O)[nH]c2c(Cl)nccc21	-3	-4	8	.	-10
C=CCc1ccccc1OCC(O)CN1CCN(c2ccc(C)cc2)CC1 (stereo unspecified)	72*	-2	0	-11	-5
O=C1Nc2ccccc2S/C1=C/c1cccs1	1	-8	74*	.	-19
COc1ccc(-n2c(=S)[nH]c3cc(C(=O)Nc4ccc(OC)c(OC)c4)ccc3c2=O)cc1	90*	-2	-1	7	0
c1ccc(CN2CCN(C3=Nc4cccc5cccc3c45)CC2)cc1	-6	2	-3	3	13
CN(C)[C@@H]1C(=O)C(C(=O)NCN2CCCC2)=C(O)[C@@]2(O)C(=O)C3=C(O)c4c(O)cccc4[C@@](C)(O)C3CC12 (stereo partly specified)	85*	2	64*	23	71*
CC(=O)NC1=C(C#N)C(c2ccccc2)c2c(ccc3ccccc23)O1 (stereo unspecified)	-9	-6	8	6	-19
CC(C)NCC(=O)Nc1c2c(nc3ccccc13)CCC2	30	0	31*	.	-12
Cc1ccc(N2CC(C)Cn3c2nc2c3c(=O)n(CC(=O)OCc3ccccc3)c(=O)n2C)cc1C (stereo unspecified)	-19	-3	-25	-5	-2
COc1ccc(Cl)cc1N(CC(=O)NCC(C)C)S(=O)(=O)c1ccc(C)c([N+](=O)[O-])c1	-11	-2	1	1	-3
COc1ccccc1Nc1nc2ccc(C)cc2cc1C#N	2	-4	-2	5	57*
SMILES	14-3-3 Bad PPI	RBBP9 inh	eIF4E-4G inh	PKD1 inh	EBV gp42 block
CCCN1CCc2c(sc(NC(=S)NC(=O)c3ccccc3)c2C#N)C1	90*	-7	-5	2	-23
CSc1nc(C)c(C(=O)C[n+]2ccccc2)cc1C#N	6	12	6	.	-13
CCn1c(SCC(=O)c2cccs2)nnc1-c1cccs1	4	-5	2	-8	-3
CC1=NN(c2ccccc2)C(=O)C1(C)C	2	0	0	-4	-8
Cn1nc([N+](=O)[O-])c(C(C#N)c2nc3ccccc3n2C)c(Cl)c1=O (stereo unspecified)	-13	2	0	11	80*
CCc1ccc(/C=C2\Oc3c(ccc(O)c3CN3CCN(CCO)CC3)C2=O)cc1	5	0	72*	.	-5

Bioassay records (PubChem)
